Laboratory results from ChEMBL document CHEMBL3091343, “Nicotinamide phosphoribosyltransferase inhibitors, design, preparation, and structure-activity relationship” (J Med Chem, 2013).

What was measured:
MCF7 = experiment: Cytotoxicity against human MCF-7 cells assessed as growth inhibition after 72 hrs by WST-1 assay; type: functional, cell-based; settings: MCF7, 72 h
A2780 = experiment: Cytotoxicity against human A2780 cells assessed as growth inhibition after 72 hrs by WST-1 assay; type: functional, cell-based; settings: A2780, 72 h
[1] = molecular target: Nicotinamide phosphoribosyltransferase (Homo sapiens, UniProt P43490); experiment: Inhibition of NAMPT in human HepG2 cells using [14C]-nicotinamide/PRPP as substrate assessed as formation of [14C]-nicotinamide mononucleotide after 1 hr by liquid scintillation counting analysis; type: cell-based
Plasma = experiment: Metabolic stability in mouse plasma assessed as compound hydrolysis; type: ADME, cell-free
HCT-116 [2] = experiment: Cytotoxicity against APO866-resistant human HCT116 cells assessed as growth inhibition after 72 hrs by WST-1 assay; type: functional, cell-based; settings: HCT-116, 72 h
[3] = Toxicity in ip dosed NMRI mouse assessed as body weight loss administered as bid for 5 days; type: organism-based; settings: in vivo
[4] = Tmax in NMRI mouse at 50 mg/kg, iv; type: ADME, organism-based; parameters: dose 50 mg/kg, route intravenous; settings: in vivo
Method in brief: (§1)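 Mouse PK after a single i.v. dose. Plasma proteins were precipitated with acetonitrile containing internal standard (3:1 v/v). Samples were analysed by UPLC-MS/MS on a C18 column at 40°C with an acetonitrile–0.05% formic acid gradient, using positive electrospray MRM. Parameters were derived by non-compartmental analysis.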

[5] = Toxicity in ip dosed NMRI mouse assessed as blood cell count administered as bid for 5 days; type: organism-based; settings: in vivo
HCT-116 [6] = experiment: Cytotoxicity against human HCT116 cells assessed as growth inhibition after 72 hrs by WST-1 assay; type: functional, cell-based; settings: HCT-116, 72 h
[7] = Half life in NMRI mouse at 50 mg/kg, iv; type: ADME, organism-based; parameters: dose 50 mg/kg, route intravenous; settings: in vivo; method in brief: as §1
[8] = Clearance in NMRI mouse at 50 mg/kg, iv; type: ADME, organism-based; parameters: dose 50 mg/kg, route intravenous; settings: in vivo; method in brief: as §1
HCT-116 [9] = experiment: Resistance factor, ratio of IC50 for APO866-resistant human HCT116 cells to IC50 for human HCT116 cells; type: functional
[10] = Apparent volume of distribution in NMRI mouse at 50 mg/kg, iv; type: ADME, organism-based; parameters: dose 50 mg/kg, route intravenous; settings: in vivo, read-out: Vz; method in brief: as §1
[11] = Cmax in NMRI mouse at 50 mg/kg, iv; type: ADME, organism-based; parameters: dose 50 mg/kg, route intravenous; settings: in vivo; method in brief: as §1
[12] = AUC in NMRI mouse at 50 mg/kg, iv; type: ADME, organism-based; parameters: dose 50 mg/kg, route intravenous; settings: plasma; method in brief: as §1

Nicotinamide phosphoribosyltransferase, sequence (P43490 whole entry): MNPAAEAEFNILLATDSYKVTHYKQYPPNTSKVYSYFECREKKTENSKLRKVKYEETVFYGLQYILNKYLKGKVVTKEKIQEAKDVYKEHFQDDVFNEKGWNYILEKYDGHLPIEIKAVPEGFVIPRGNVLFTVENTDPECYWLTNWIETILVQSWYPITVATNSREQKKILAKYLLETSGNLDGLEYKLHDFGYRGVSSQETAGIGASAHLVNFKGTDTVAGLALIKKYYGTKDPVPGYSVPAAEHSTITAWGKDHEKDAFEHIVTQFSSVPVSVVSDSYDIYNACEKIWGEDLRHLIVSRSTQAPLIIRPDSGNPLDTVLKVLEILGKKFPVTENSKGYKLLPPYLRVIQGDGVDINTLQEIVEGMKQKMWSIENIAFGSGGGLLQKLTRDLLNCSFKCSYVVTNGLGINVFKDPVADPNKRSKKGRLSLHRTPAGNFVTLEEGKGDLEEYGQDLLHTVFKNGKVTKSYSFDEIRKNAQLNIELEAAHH

Compound | IC50 (MCF7) | IC50 (A2780) | other results
O=C(NCCCCCCCS(=O)(=O)N(OCCN1CCOCC1)C1CCCCC1)NCc1cccnc1 | 3.6 nM | 0.31 nM | –
N#C/N=C(\NCCCCCCC(=O)N(OCCN1CCOCC1)C1CCCCC1)Nc1ccncc1 | 0.42 nM | 0.1 nM | IC50 [1]: 0.2 nM
O=C1C(=O)C(Nc2ccncc2)C1NCCCCCCCS(=O)(=O)N(OCCN1CCOCC1)C1CCCCC1 (centres undefined) | 8 nM | 0.49 nM | IC50 [1]: 3.6 nM
O=C(NCCCCCCS(=O)(=O)N(CCN1CCOCC1)CC1CCCCC1)NCc1cccnc1 | 0.93 nM | 0.17 nM | IC50 [1]: 11.8 nM
N#C/N=C(\NCCCCC[C@H](Cc1ccccc1)C(=O)NOC1CCCCC1)Nc1ccncc1 | 1.7 nM | 0.22 nM | Stability (Plasma): Unstable
O=C(NCCCCCS(=O)(=O)N(OCCN1CCOCC1)C1CCCCC1)NCc1cccnc1 | 6.5 nM | 4.6 nM | –
N#C/N=C(\NCCCCC[C@@H](Cc1ccccc1)C(=O)NOC1CCCCC1)Nc1ccncc1 | 5.3 nM | 0.32 nM | Stability (Plasma): Unstable
O=C(NCCCCCS(=O)(=O)N(OCCN1CCOCC1)C1CCCC1)NCc1cccnc1 | 7 nM | 2.7 nM | –
O=C(NCCCCCCS(=O)(=O)N(OCCN1CCOCC1)C1CCCCC1)Nc1ccncc1 | 0.05 nM | 0.25 nM | IC50 (HCT-116 [2]): > 5000 nM; MTD at 120 h [3]: < 10 mg/kg; Tmax [4]: 4.8 min; MTD at 120 h [5]: < 10 mg/kg; IC50 (HCT-116 [6]): 5.3 nM; half-life [7]: 27 min; clearance [8]: 7.11 L/h/kg; Ratio IC50 (HCT-116 [9]): 128; IC50 [1]: 49 nM; Vd [10]: 4.6 L/kg; Cmax [11]: 14.8 µg/mL; AUC [12]: 7.02 µg·h/mL
O=C(NCCCCCCS(=O)(=O)N(CCCN1CCOCC1)C1CCC1)NCc1cccnc1 | 8.7 nM | 1.7 nM | –
O=C(CCCCCCNc1c(Nc2ccncc2)c(=O)c1=O)N(OCCN1CCOCC1)C1CCCCC1 | – | 0.03 nM | –
N#C/N=C(\NCCCCCS(=O)(=O)N(OCCN1CCOCC1)C1CCCCC1)Nc1ccncc1 | 0.036 nM | 0.011 nM | –
N#C/N=C(\NCCCCCCS(=O)(=O)N(CCCN1CCOCC1)C1CCC1)Nc1ccncc1 | 0.1 nM | 0.091 nM | –
O=C(NCCCCCCS(=O)(=O)N(CCN1CCOCC1)CC1CCCCC1)Nc1ccncc1 | 1.4 nM | 0.56 nM | IC50 [1]: 133 nM
N#C/N=C(\NCCCCCCS(=O)(=O)N(CCCN1CCOCC1)C1CCCCC1)Nc1ccncc1 | 0.11 nM | 0.16 nM | IC50 [1]: 2.4 nM
O=C1C(=O)C(Nc2ccncc2)C1NCCCCCS(=O)(=O)N(OCCN1CCOCC1)C1CCCC1 (centres undefined) | 46.3 nM | 0.38 nM | –
N#C/N=C(\NCCCCCCS(=O)(=O)N(OCCN1CCOCC1)C1CCCCC1)Nc1cccnc1 | 2.9 nM | 0.51 nM | –
C[C@@H](CCCCCN/C(=N\C#N)Nc1ccncc1)C(=O)NOC1CCCCC1 | 1 nM | 0.08 nM | –
N#C/N=C(\NCCCCCCS(=O)(=O)N(OCCN1CCOCC1)C1CCC1)Nc1ccncc1 | 0.007 nM | 0.049 nM | –
N#CN=C(NCCCCCCOc1ccc(Cl)cc1)Nc1ccncc1 [CHS-828] | 1.6 nM | 0.56 nM | –
O=C(NCCCCCCS(=O)(=O)N(OCCN1CCOCC1)C1CCCC1)NCc1cccnc1 | 5.8 nM | 0.58 nM | –
O=C(NCCCCCS(=O)(=O)N(OCCN1CCOCC1)C1CCCCC1)Nc1ccncc1 | 28 nM | 3.4 nM | –
O=C1C(=O)C(Nc2ccncc2)C1NCCCCCCS(=O)(=O)N(CCN1CCOCC1)OCC1CCCCC1 (centres undefined) | 10.8 nM | 0.73 nM | –
